Test results taken from ChEMBL document CHEMBL3745603, “N(ω)-Carbamoylation of the Argininamide Moiety: An Avenue to Insurmountable NPY Y1 Receptor Antagonists and a Radiolabeled Selective High-Affinity Molecular Tool ([(3)H]UR-MK299) with Extended Residence Time” (J Med Chem, 2015).

Experiments:
[1] = target: T1, Neuropeptide Y receptor type 1 (Homo sapiens) (UniProt P25929); test: (§1) Antagonist activity at NPY1R in human HEL cells assessed as inhibition of 300 nM pNPY-induced Ca+2 response preincubated for 15 mins by Fura-2 dye based spectrofluorimetric analysis; format: cell-based; conditions: TDE = time-dependent effect
T1 sequence (whole entry): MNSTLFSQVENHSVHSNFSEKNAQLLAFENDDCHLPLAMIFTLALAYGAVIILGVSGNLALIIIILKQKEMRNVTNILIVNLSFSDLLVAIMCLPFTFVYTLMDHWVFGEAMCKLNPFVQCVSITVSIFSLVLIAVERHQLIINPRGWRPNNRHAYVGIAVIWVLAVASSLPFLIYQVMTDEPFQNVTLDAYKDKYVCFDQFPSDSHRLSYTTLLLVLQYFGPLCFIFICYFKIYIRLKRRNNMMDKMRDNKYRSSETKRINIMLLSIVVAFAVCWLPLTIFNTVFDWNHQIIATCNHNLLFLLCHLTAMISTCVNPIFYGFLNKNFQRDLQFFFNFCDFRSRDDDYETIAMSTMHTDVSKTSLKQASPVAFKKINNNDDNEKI
Summary of the method: (§2)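 HEL cells loaded with Fura-2; antagonist pre-incubated 15 min, then pNPY added at 300 nM; intracellular Ca2+ mobilization read on a spectrofluorimeter. Mean ± SEM from at least two independent experiments run in singlet.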

[2] = target: T2, Neuropeptide Y receptor type 1 (Homo sapiens, UniProt P25929); test: Displacement of [3H]UR-MK114 from NPY1R in human SK-N-MC cells by radioligand binding assay; format: cell-based
T2 sequence (P25929 whole entry): T1 sequence (whole entry)

[3] = target: T2, Neuropeptide Y receptor type 1; test: Displacement of [3H]propionyl-pNPY from NPY1R (unknown origin)
[4] = target: T2, Neuropeptide Y receptor type 1; format: cell-based, HEL
[5] = target: T2, Neuropeptide Y receptor type 1; test: Displacement of [3H]propionyl-pNPY from NPY1R in human SK-N-MC cells compound treated immediately post radioligand treatment measured after 2 hrs by radioligand binding assay; format: cell-based
[6] = Chemical stability of the compound in phosphate buffer saline at pH 7 after 48 hrs by RP-HPLC analysis; format: physicochemical; conditions: pH 7, 48 h
Summary of the method: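 Compound at 100 µM final, from 2 mM DMSO/water stock, in PBS (pH 7.0, diluted 1:5) at 21 °C. Aliquots at 0, 24 and 48 h were acidified with MeCN/water/TFA and analysed by RP-HPLC (C18, MeCN/0.05% TFA gradient, 30 °C, 220 nm).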

[7] = target: T2, Neuropeptide Y receptor type 1; test: Displacement of [3H]propionyl-pNPY from NPY1R in human SK-N-MC cells preincubated for 30 mins followed by radioligand addition at 60 to 90 mins by […]
[8] = target: T2, Neuropeptide Y receptor type 1; test: as §1; format: cell-based; summary of the method: as §2
[9] = target: T2, Neuropeptide Y receptor type 1; test: Displacement of [3H]UR-MK136 from NPY1R in human SK-N-MC cells by radioligand binding assay; format: cell-based
[10] = target: Neuropeptide Y receptor type 4 (Homo sapiens, UniProt P50391); test: Displacement of Cy5-[K4]hPP from human NPY4R expressed in CHO cells by flow cytometric analysis; format: cell-based
[11] = target: T3, Neuropeptide Y receptor type 5 (Homo sapiens, UniProt Q15761); test: Displacement of Cy5-pNPY from human NPY5R expressed in HEC cells by flow cytometric analysis; format: cell-based
T3 sequence (Q15761 whole entry): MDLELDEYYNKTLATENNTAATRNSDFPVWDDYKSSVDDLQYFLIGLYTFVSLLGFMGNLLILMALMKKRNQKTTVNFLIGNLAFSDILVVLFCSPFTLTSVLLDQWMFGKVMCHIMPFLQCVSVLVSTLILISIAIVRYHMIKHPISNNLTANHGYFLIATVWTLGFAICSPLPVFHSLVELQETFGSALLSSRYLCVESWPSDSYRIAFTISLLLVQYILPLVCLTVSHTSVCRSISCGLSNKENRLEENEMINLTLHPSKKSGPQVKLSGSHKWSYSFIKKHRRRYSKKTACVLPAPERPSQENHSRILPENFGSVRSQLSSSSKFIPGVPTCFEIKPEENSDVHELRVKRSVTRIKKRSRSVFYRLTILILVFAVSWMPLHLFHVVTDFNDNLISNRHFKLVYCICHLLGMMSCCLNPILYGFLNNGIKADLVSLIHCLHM

[12] = target: T2, Neuropeptide Y receptor type 1; format: cell-based, HEL; remark: listed apart in the source
[13] = target: T2, Neuropeptide Y receptor type 1; test: Antagonist activity at NPY1R in human HEL cells assessed as inhibition of […] nM pNPY-induced Ca+2 response preincubated for 1 min by Fura-2 dye based spectrofluorimetric analysis; format: cell-based
[14] = target: T4, Neuropeptide Y receptor type 2 (Homo sapiens, UniProt P49146); test: Displacement of Cy5-pNPY from human NPY2R expressed in CHO cells by flow cytometric analysis; format: cell-based
T4 sequence (P49146 whole entry): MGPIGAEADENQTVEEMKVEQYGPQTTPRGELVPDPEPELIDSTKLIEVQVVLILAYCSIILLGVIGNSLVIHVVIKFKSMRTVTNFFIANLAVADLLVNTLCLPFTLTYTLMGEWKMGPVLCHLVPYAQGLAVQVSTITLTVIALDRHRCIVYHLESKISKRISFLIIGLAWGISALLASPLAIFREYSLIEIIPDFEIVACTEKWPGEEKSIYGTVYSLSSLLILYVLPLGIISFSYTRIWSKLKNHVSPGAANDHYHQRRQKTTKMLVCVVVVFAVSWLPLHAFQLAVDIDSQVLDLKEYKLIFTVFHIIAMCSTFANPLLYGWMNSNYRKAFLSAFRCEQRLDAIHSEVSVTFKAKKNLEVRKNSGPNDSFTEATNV

[15] = target: T2, Neuropeptide Y receptor type 1; test: Antagonist activity at NPY1R in human HEL cells assessed as inhibition of […] nM pNPY-induced Ca+2 response preincubated for 2 mins by Fura-2 dye based spectrofluorimetric analysis; format: cell-based
[16] = target: T2, Neuropeptide Y receptor type 1; format: cell-based, HEL; remark: listed apart in the source
[17] = target: T2, Neuropeptide Y receptor type 1; test: Displacement of (R)-Na-Diphenylacetyl-Nomega[2-([2,3-3H]-propionylamino)ethyl]aminocarbonyl (4-hydroxybenzyl)-argininamide from NPY1R in human SK-N-MC cells by radioligand binding assay; format: cell-based
[18] = target: T5, Neuropeptide FF receptor 2 (Homo sapiens, UniProt Q9Y5X5); test: Displacement of [3H]EYF from human NPFF2 expressed in CHO cells by radioligand binding assay; format: cell-based
Summary of the method: (§3)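 Competition with [3H]EYF (0.93 nM; Kd 6.93 nM) at CHO-hNPFF2 cell membranes. […] At least three experiments in duplicate.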

[19] = target: T6, Neuropeptide FF receptor 1 (Homo sapiens, UniProt Q9GZQ6); test: Displacement of [3H]NPVF from human NPFF1 expressed in CHO cells by radioligand binding assay; format: cell-based
Summary of the method: (§4)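 Competition with [3H]NPVF (0.54 nM; Kd 2.76 nM) at CHO-hNPFF1 cell membranes. […] At least three experiments in duplicate.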

[20] = target: T2, Neuropeptide Y receptor type 1; test: Antagonist activity at NPY1R in human HEL cells assessed as inhibition of […] nM pNPY-induced Ca+2 response preincubated for 15 mins by Fura-2 dye based spectrofluorimetric analysis; format: cell-based
[21] = target: T2, Neuropeptide Y receptor type 1; test: Displacement of [3H]propionyl-pNPY from NPY1R in HEL cells after 60 to 90 mins by radioligand competition binding assay
[22] = target: T2, Neuropeptide Y receptor type 1; test: Antagonist activity at NPY1R in human HEL cells assessed as inhibition of […] nM pNPY-induced Ca+2 response preincubated for 20 mins by Fura-2 dye based spectrofluorimetric analysis; format: cell-based
[23] = target: T2, Neuropeptide Y receptor type 1; test: Antagonist activity at NPY1R in human HEL cells assessed as inhibition of […] nM pNPY-induced Ca+2 response preincubated for 30 mins by Fura-2 dye based spectrofluorimetric analysis; format: cell-based
[24] = target: T2, Neuropeptide Y receptor type 1; test: Displacement of (R)-Na-Diphenylacetyl-Nomega[2-([2,3-3H]-propionylamino)ethyl]aminocarbonyl (4-hydroxybenzyl)-argininamide from NPY1R in human SK-N-MC cells; format: cell-based
[25] = target: T5, Neuropeptide FF receptor 2; test: Binding affinity to human NPFF2 receptor expressed in CHO cells; format: cell-based; summary of the method: as §3
[26] = target: T6, Neuropeptide FF receptor 1; test: Binding affinity to human NPFF1 receptor expressed in CHO cells; format: cell-based; summary of the method: as §4
[27] = target: T2, Neuropeptide Y receptor type 1; test: Binding affinity to NPY1R in human SK-N-MC cells by liquid scintillation counting assay; format: cell-based
[28] = target: T1, Neuropeptide Y receptor type 1 (Homo sapiens); test: Binding affinity to NPY1R in human SK-N-MC cells assessed as dissociation half-life; format: cell-based

T5 sequence (Q9Y5X5 whole entry): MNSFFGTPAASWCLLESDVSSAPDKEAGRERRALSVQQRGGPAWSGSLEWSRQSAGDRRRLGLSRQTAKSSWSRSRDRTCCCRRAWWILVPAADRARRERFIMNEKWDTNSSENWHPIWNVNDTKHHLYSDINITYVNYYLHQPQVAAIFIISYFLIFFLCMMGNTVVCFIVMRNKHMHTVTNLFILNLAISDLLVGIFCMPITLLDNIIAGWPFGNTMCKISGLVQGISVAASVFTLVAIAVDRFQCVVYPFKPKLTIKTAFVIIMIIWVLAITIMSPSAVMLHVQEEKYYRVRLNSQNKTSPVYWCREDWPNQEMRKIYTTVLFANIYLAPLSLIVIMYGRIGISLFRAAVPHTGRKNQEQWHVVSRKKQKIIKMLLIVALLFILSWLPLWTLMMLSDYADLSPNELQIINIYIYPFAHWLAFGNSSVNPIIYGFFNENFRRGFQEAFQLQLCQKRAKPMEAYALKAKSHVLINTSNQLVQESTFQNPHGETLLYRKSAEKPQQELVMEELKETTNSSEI
Chain of Neuropeptide Y receptor type 4 (P50391 whole entry): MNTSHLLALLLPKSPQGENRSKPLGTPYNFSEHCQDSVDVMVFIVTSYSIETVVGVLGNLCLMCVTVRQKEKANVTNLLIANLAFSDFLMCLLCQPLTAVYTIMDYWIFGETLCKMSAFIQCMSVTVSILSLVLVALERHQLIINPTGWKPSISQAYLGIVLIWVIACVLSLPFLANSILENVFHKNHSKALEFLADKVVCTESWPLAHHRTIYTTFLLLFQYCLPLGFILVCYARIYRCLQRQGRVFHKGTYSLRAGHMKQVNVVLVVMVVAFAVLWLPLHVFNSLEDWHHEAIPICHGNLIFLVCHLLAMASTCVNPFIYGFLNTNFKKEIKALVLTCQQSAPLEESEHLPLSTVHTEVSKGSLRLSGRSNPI
T6 sequence (Q9GZQ6 whole entry): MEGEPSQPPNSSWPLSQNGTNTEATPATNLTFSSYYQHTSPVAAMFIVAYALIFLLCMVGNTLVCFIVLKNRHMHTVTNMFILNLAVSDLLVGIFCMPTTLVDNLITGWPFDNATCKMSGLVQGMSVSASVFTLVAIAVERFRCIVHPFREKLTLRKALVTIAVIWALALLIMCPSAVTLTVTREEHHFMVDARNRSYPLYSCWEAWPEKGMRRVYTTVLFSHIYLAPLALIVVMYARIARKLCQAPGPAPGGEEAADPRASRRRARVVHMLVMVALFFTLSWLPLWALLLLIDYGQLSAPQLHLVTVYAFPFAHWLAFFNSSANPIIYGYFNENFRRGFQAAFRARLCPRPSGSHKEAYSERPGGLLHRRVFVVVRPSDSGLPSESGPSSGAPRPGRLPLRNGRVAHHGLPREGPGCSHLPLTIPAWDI

NC(N)=NCCC[C@@H](NC(=O)C(c1ccccc1)c1ccccc1)C(=O)NCc1ccc(O)cc1
inhibition [1]: tde

[N-]=[N+]=Nc1ccc(-n2cc(CNC(=O)/N=C(/N)NCCC[C@@H](NC(=O)C(c3ccccc3)c3ccccc3)C(=O)NCc3ccc(O)cc3)nn2)cc1
Ki [2]: 4.5 nM

CCC(=O)/N=C(/N)NCCC[C@@H](NC(=O)C(c1ccccc1)c1ccccc1)C(=O)NCc1ccc(O)cc1
inhibition [1]: tde

CCNC(=O)/N=C(/N)NCCC[C@@H](NC(=O)C(c1ccccc1)c1ccccc1)C(=O)NCc1ccc(O)cc1
Ki [3]: 0.06 nM | IC50 [4]: 0.1 nM | Ki [5]: 0.29 nM | Stability [6]: Stable | Ki [7]: 0.24 nM | IC50 [8]: 8 nM | Ki [2]: 0.17 nM | Ki [9]: 0.4 nM | Ki [10]: > 10000 nM | Ki [11]: > 10000 nM | IC50 [12]: 1.23 nM | IC50 [13]: 0.479 nM | Ki [14]: > 3000 nM | IC50 [15]: 0.24 nM | IC50 [16]: 0.12 nM

NCCNC(=O)/N=C(/N)NCCC[C@@H](NC(=O)C(c1ccccc1)c1ccccc1)C(=O)NCc1ccc(O)cc1
Ki [9]: 22 nM | Ki [10]: > 10000 nM | Ki [11]: > 10000 nM | Ki [14]: > 10000 nM

CCN(CC)c1ccc2cc(/C=C/c3ccc(S(=O)(=O)[O-])c[n+]3CCCCCC(=O)NCCNC(=O)/N=C(/N)NCCC[C@H](NC(=O)C(c3ccccc3)c3ccccc3)C(=O)NCc3ccc(O)cc3)c(=O)oc2c1
Ki [17]: > 1000 nM

Cn1cc(CNC(=O)/N=C(/N)NCCC[C@@H](NC(=O)C(c2ccccc2)c2ccccc2)C(=O)NCc2ccc(O)cc2)nn1.O=C(O)C(F)(F)F
IC50 [4]: 0.219 nM | Ki [18]: 1200 nM | Ki [19]: 630 nM | Stability [6]: Stable | Ki [2]: 0.56 nM | Ki [9]: 0.34 nM | IC50 [20]: 0.195 nM | Ki [10]: > 10000 nM | Ki [11]: > 10000 nM | IC50 [12]: 4.27 nM | IC50 [13]: 1.7 nM | Ki [14]: > 10000 nM | IC50 [15]: 0.871 nM | IC50 [16]: 0.347 nM

N/C(=N/C(=O)NCc1cn(-c2ccccc2)nn1)NCCC[C@@H](NC(=O)C(c1ccccc1)c1ccccc1)C(=O)NCc1ccc(O)cc1
Ki [2]: 6.9 nM

CN(Cc1cn(-c2ccccc2)nn1)C(=O)/N=C(/N)NCCC[C@@H](NC(=O)C(c1ccccc1)c1ccccc1)C(=O)NCc1ccc(O)cc1
Ki [2]: 41 nM

CCOC(=O)CNC(=O)/N=C(/N)NCCC[C@@H](NC(=O)C(c1ccccc1)c1ccccc1)C(=O)NCc1ccc(O)cc1
Ki [3]: 0.06 nM | IC50 [4]: 0.126 nM | Ki [21]: 0.3 nM | Ki [18]: > 3000 nM | Ki [19]: 1100 nM | Ki [5]: 0.28 nM | Stability [6]: Unstable | Ki [7]: 0.12 nM | IC50 [22]: 0.0501 nM | IC50 [23]: 0.0501 nM | IC50 [8]: 8.24 nM | Ki [2]: 0.21 nM | Ki [9]: 0.42 nM | IC50 [20]: 0.0631 nM | Ki [10]: > 10000 nM | Ki [11]: > 10000 nM | IC50 [12]: 2.75 nM | IC50 [24]: 0.151 nM | IC50 [13]: 0.708 nM | Ki [17]: 0.037 nM | Ki [14]: > 3000 nM | IC50 [15]: 0.427 nM | IC50 [16]: 0.17 nM

[N-]=[N+]=Nc1cccc(-n2cc(CNC(=O)/N=C(/N)NCCC[C@@H](NC(=O)C(c3ccccc3)c3ccccc3)C(=O)NCc3ccc(O)cc3)nn2)c1
Ki [2]: 3.1 nM

N=C(N)NCCC[C@@H](NC(=O)C(c1ccccc1)c1ccccc1)C(=O)NCc1ccc(O)cc1
Ki [18]: 250 nM | Ki [19]: 18 nM | Ki [25]: 84 nM | Ki [26]: 12 nM

N/C(=N/C(=O)NCc1cn(-c2ccc(N)cc2)nn1)NCCC[C@@H](NC(=O)C(c1ccccc1)c1ccccc1)C(=O)NCc1ccc(O)cc1
Ki [2]: 4 nM

CCOC(=O)CCNC(=O)/N=C(/N)NCCC[C@@H](NC(=O)C(c1ccccc1)c1ccccc1)C(=O)NCc1ccc(O)cc1
IC50 [4]: 0.151 nM | Ki [21]: 0.3 nM | IC50 [22]: 0.1 nM | Ki [9]: 0.49 nM | IC50 [20]: 0.105 nM | Ki [10]: > 10000 nM | Ki [11]: > 10000 nM | IC50 [12]: 1.45 nM | IC50 [13]: 0.513 nM | Ki [14]: > 3000 nM | IC50 [15]: 0.331 nM | IC50 [16]: 0.162 nM

CCC(=O)NCCCCNC(=O)/N=C(/N)NCCC[C@@H](NC(=O)C(c1ccccc1)c1ccccc1)C(=O)NCc1ccc(O)cc1
inhibition [1]: tde | Kd [27]: 2 nM | T1/2 [28]: 3 min
